Measured values from ChEMBL document CHEMBL1156395, “Cytotoxic polyacetylenic alcohols from the marine sponge Petrosia species” (2001).
Values after ≈ are worked out from the molar mass of the structure shown.

Experiments:
[1] = tested on: SK-MEL-2; assay: Cytotoxicity against human SK-MEL-2 cells; assay type: functional; settings: read-out: ED50 (the source's name)
[2] = tested on: HCT-15; assay: Cytotoxicity against human HCT15 cells; assay type: functional; settings: read-out: ED50 (the source's name)
[3] = tested on: Nucleic Acid; assay: Inhibition of SV40 DNA replication at 40 uM; assay type: nucleic-acid assay; settings: Betapolyomavirus macacae
In short: (§1)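 Cell-free SV40 origin (pUC) plasmid replication in 40 mM creatine phosphate-di-Tris pH 7.7 with creatine kinase, 7 mM MgCl2, 0.5 mM DTT, 4 mM ATP, 200 µM UTP/GTP/CTP, 100 µM dATP/dGTP/dCTP, 25 µM [3H]dTTP, 0.6 µg SV40 T-Ag and replication proteins. Incubation 90 min at 37 °C; acid-insoluble radioactivity counted. Products checked with [α-32P]dATP on agarose gel.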

[4] = tested on: A549; assay: Cytotoxicity against human A549 cells; assay type: functional; settings: read-out: ED50 (the source's name)
[5] = tested on: XF498; assay: Cytotoxicity against human XF498 cells; assay type: functional; settings: read-out: ED50 (the source's name)
[6] = tested on: SK-OV-3; assay: Cytotoxicity against human SKOV3 cells; assay type: functional; settings: read-out: ED50 (the source's name)
[7] = tested on: Nucleic Acid; assay: Inhibition of SV40 DNA replication at 20 uM; assay type: nucleic-acid assay; settings: Betapolyomavirus macacae; in short: as §1

Row | SMILES | inhibition [3] [%] | inhibition [7] [%] | EC50 [1] [µg/mL] | EC50 [2] [µg/mL] | EC50 [4] [µg/mL] | EC50 [5] [µg/mL] | EC50 [6] [µg/mL]
1 | C#C/C=C\CCCCCCCCCCCCCCC(O)/C=C/CCC/C=C\CCCCC#C[C@H](O)C#CCCCCCC/C=C/[C@H](O)C#C (stereo not given in full) | 55 | 8 | 0.5 (≈ 0.745 µM) | 1.4 (≈ 2.09 µM) | 4 (≈ 5.96 µM) | 3.5 (≈ 5.22 µM) | 1.2 (≈ 1.79 µM)
2 | C#C/C=C\CCCCCCCCCCCCC/C=C/C(O)CCCC/C=C\CCCCC#C[C@H](O)C#CCCCCCC/C=C/[C@H](O)C#C (stereo not given in full) | 55 | 8 | 0.5 (≈ 0.745 µM) | 1.4 (≈ 2.09 µM) | 4 (≈ 5.96 µM) | 3.5 (≈ 5.22 µM) | 1.2 (≈ 1.79 µM)

Further lines, with some results ahead:

Row | inhibition [3] [%] | inhibition [7] [%] | SMILES | EC50 [1] [µg/mL] | EC50 [2] [µg/mL] | EC50 [4] [µg/mL] | EC50 [5] [µg/mL] | EC50 [6] [µg/mL]
3 | 48 | 16 | C#CCCCCCCCCCCCCCCCCC/C=C\CCCC/C=C\CCCCC#C[C@@H](O)C#CCCCCCCCC[C@@H](O)C#C [PETROTETRAYNDIOL F] | 1.1 (≈ 1.63 µM) | 3.4 (≈ 5.05 µM) | 3.7 (≈ 5.5 µM) | 4.3 (≈ 6.39 µM) | 3.8 (≈ 5.65 µM)
4 | 36 | 9 | C#C/C=C\CCCCCCCCCCCCCC/C=C\CCCCC(O)/C=C/CCCC#C[C@H](O)C#CCCCCCC/C=C/[C@H](O)C#C (stereo not given in full) | 1.3 (≈ 1.94 µM) | 4 (≈ 5.96 µM) | 10 (≈ 14.9 µM) | 4.7 (≈ 7 µM) | 1.8 (≈ 2.68 µM)
5 | 38 | 21 | C#C/C=C\CCCCCCCCCCCCCCCC/C=C\CCCC/C=C\CCCCC#C[C@@H](O)C#CCCCCCC/C=C/[C@H](O)C#C | 1.6 (≈ 2.34 µM) | 3.9 (≈ 5.71 µM) | 5.2 (≈ 7.61 µM) | 5.8 (≈ 8.49 µM) | 5.1 (≈ 7.47 µM)
